Test results reported in publication PMC3823230 (Journal of Cellular and Molecular Medicine, 2012).
Where a name gives a salt, the structure may show the parent alone. Read-outs that look alike come from different tables or passages of the source.

What was measured:
[1] = system: antibiotic-resistant strain (A–E) of P. aeruginosa; assay: MIC against antibiotic-resistant strains; type: cell-based, Pseudomonas aeruginosa; conditions: for MIC: Pseudomonas aeruginosa; for Resistance/sensitivity class, strain A / MIC, P. aeruginosa strain A: antibiotic-resistant strain A; for Resistance/sensitivity class, strain B / MIC, P. aeruginosa strain B: antibiotic-resistant strain B; for Resistance/sensitivity class, strain C / MIC, P. aeruginosa strain C: antibiotic-resistant strain C; for Resistance/sensitivity class, strain D / MIC, P. aeruginosa strain D: antibiotic-resistant strain D; for Resistance/sensitivity class, strain E / MIC, P. aeruginosa strain E: antibiotic-resistant strain E
[2] = system: NIBS minipigs, full-thickness excisional wounds; assay: Porcine wound-healing model; type: in vivo, pig; conditions: anti-vWF staining; in comparison to control group; N = 6
Summary of the method: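 Three male NIBS minipigs (32.0–33.5 kg) premedicated with ketamine 500 mg/body under isoflurane 2–4%. Four 25 mm, 10 mm-deep full-thickness excisional wounds per side abdomen, 30 mm apart. Peptide 100 μg/ml or saline (200 μl/site) applied on days 0, 2, 4, 6, 8, 10 under polyurethane dressing. Day-12 frozen sections were acetone-fixed (−20°C, 15 min), and capillary EC immunostained with anti-vWF (1:200).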

[3] = system: db/db mice wounds with methicillin-resistant S. aureus; assay: Diabetic mouse infectious; type: in vivo
Summary of the method: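 Male C57BL/6 db/db mice, n = 6–8 per group, backs depilated 3 days before surgery. Under anaesthesia, 15 mm dorsal punch biopsy wounds received 100 μl MRSA (1 × 10^4 cfu/ml) topically, with or without peptide (100 μg/ml) or saline, under semi-permeable polyurethane dressing. Dosing and photographic wound-area measurement on days 0, 2, 4, 7, 9, 11, 14, 16. Means ± S.E.M.; ANOVA with Fisher's PLSD.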

[4] = system: C57BL/6 db/db mice, punch biopsy wounds; assay: Diabetic mouse wound-healing model; type: in vivo; conditions: topical 100 μg/ml
[5] = read-out: MIC, P. aeruginosa strain A
[6] = read-out: MIC, P. aeruginosa strain B
[7] = read-out: MIC, P. aeruginosa strain C
[8] = read-out: MIC, P. aeruginosa strain D
[9] = read-out: MIC, P. aeruginosa strain E

| Molecule | MIC [1, 5] [µg/mL] | MIC [1, 6] [µg/mL] | MIC [1, 7] [µg/mL] | MIC [1, 8] [µg/mL] | MIC [1, 9] [µg/mL] | Resistance/sensitivity class, strain A [1] | Resistance/sensitivity class, strain B [1] | Resistance/sensitivity class, strain C [1] | Resistance/sensitivity class, strain D [1] | Resistance/sensitivity class, strain E [1] | other results |
| --- | --- | --- | --- | --- | --- | --- | --- | --- | --- | --- | --- |
| C[C@H]1[C@H](NC(=O)/C(=N\OC(C)(C)C(=O)O)c2csc(N)n2)C(=O)N1S(=O)(=O)O [AZT, aztreonam] | < 8 | > 16 | < 8 | < 8 | > 16 | S | R | S | S | R | – |
| CC(C)(O/N=C(\C(=O)N[C@@H]1C(=O)N2C(C(=O)[O-])=C(C[n+]3ccccc3)CS[C@H]12)c1csc(N)n1)C(=O)O [CAZ, ceftazidime hydrate] | < 8 | < 8 | < 8 | < 8 | > 32 | S | S | S | S | R | – |
| CO/N=C(\C(=O)N[C@@H]1C(=O)N2C(C(=O)O)=C(C[N+]3(C)CCCC3)CS[C@H]12)c1csc(N)n1.Cl.O.[Cl-] [CFPM, cefepime hidrochloride hydrate] | – | – | – | – | – | – | – | – | – | – | MIC, P. aeruginosa strain A [1]: < 8 µg/mL; MIC, P. aeruginosa strain B [1]: < 8 µg/mL; MIC, P. aeruginosa strain C [1]: < 8 µg/mL; MIC, P. aeruginosa strain D [1]: < 8 µg/mL; MIC, P. aeruginosa strain E [1]: > 16 µg/mL |
| O=C(O)c1cn(C2CC2)c2cc(N3CCNCC3)c(F)cc2c1=O [CPFX, Ciprofloxacin hydrochloride] | < 1 | < 1 | < 1 | < 1 | > 2 | – | – | – | – | – | – |
| CCN1CCN(C(=O)N[C@@H](C(=O)N[C@@H]2C(=O)N3C(C(=O)O)=C(CSc4nnnn4C)CS[C@H]23)c2ccc(O)cc2)C(=O)C1=O [CPZ, cefoperazone sodium] | < 16 | 32 | < 16 | < 16 | > 32 | S | – | S | S | R | – |
| C[C@@H]1O[C@@H]1P(=O)(O)O [FOM, fosfomycin sodium] | > 16 | > 16 | > 16 | > 16 | > 16 | R | R | R | R | R | – |
| C[C@H]1COc2c(N3CCN(C)CC3)c(F)cc3c(=O)c(C(=O)O)cn1c23 [LVFX, levofloxacin hydrate] | < 2 | < 2 | < 2 | 4 | > 4 | S | S | S | S | R | – |
| NC[C@H]1O[C@H](O[C@H]2[C@H](O)[C@@H](O[C@H]3O[C@H](CO)[C@@H](O)[C@H](N)[C@H]3O)[C@H](N)C[C@@H]2N)[C@H](N)C[C@@H]1O [TOB, tobramycin] | > 8 | < 4 | > 8 | < 4 | < 4 | R | S | R | S | S | – |
| Gentamicin sulfate [GM] | – | – | – | – | – | R | S | R | S | – | MIC, P. aeruginosa strain A [1]: > 8 µg/mL; MIC, P. aeruginosa strain B [1]: < 4 µg/mL; MIC, P. aeruginosa strain C [1]: > 8 µg/mL; MIC, P. aeruginosa strain D [1]: < 4 µg/mL; MIC, P. aeruginosa strain E [1]: 8 µg/mL |
| LL37: well-known antimicrobial peptide with angiogenic effects | – | – | – | – | – | – | – | – | – | – | Microcapillary density, porcine wound [2]: significantly increased; Yellow pus on MRSA-infected wounds ([3]; MRSA 1 x 10^4 cfu/ml, co-treatment 100 μg/ml): attenuated the increase of yellow pus; Infectious wound size ([3]; MRSA, 100 μg/ml, days 11, 14 and 16 after treatment): significantly decreased wound size; Blood flow around the wound (LDI), diabetic mouse ([4]; 3 days after operation, compared with control group): significantly increased the blood flow; Spontaneous S. aureus infection of wounds during experiment ([4]; db/db mice): none of the mice; Wound size, diabetic mouse ([4]; db/db mice, day 14, versus control): significantly decreased wound size |
